MPTP block: mitochondrial permeability transition pore inhibitors, primary screen, biochemical, isolated mouse mitochondria, absorbance. inhibition, % at 10 µM. 1.4% of 360,000 active. Ca2+ swelling absorbance, 30 min;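 active = inhibition of 50% or more, scaled per plate between neutral and stimulator controls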
aDG glyco up: activators of alpha-DG glycosylation, primary screen, uHTS, Pro5-aDG cells, AlphaScreen; 0.22% of 360,000 active; alpha-DG glycosylation AlphaScreen (IIH6); 0% Pro5, 100% B10-LARGE cell signal; AID 624168, 2012; activation, % at 10 µM;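 active = activation of at least 8% versus controls, or a plate z-score of at least 8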;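 note: Pro5 are CHO cells carrying HIG-tagged alpha-DG that lacks glycosylation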
proCasp7 act: procaspase-7 activators, primary screen, counter-screen for procaspase-3 activator project, biochemical, absorbance, HTS, human; Caspase-7 (Homo sapiens), P55210; recombinant procaspase-7, Ac-DEVD-pNA absorbance 405 nm; D23A/D198A/D206A triple mutant, cannot self-cleave; scale: DMSO 0, 5 µM enzyme 100; activation, % at 8.5 µM; 0.093% of 330,000 active; AID 463210, 2010;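 active = percent activation above the screen-wide mean plus 3 SD, cut at about 25% in these data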
Target sequence (P55210 whole entry D23A/D198A/D206A): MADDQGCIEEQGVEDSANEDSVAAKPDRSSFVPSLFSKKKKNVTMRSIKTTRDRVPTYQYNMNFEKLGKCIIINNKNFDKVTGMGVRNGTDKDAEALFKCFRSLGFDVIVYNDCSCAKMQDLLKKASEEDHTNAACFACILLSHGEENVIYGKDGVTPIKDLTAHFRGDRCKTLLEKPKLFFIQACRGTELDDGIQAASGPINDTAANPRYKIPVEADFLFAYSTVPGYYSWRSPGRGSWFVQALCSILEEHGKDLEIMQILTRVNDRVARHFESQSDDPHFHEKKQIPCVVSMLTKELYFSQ
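Test system: Procaspase-7 triple mutant (PC-7 D3A). Also added: Ac-DEVD-pNA substrate, 400 µM as added. Schedule: 1 h enzyme–compound preincubation and 2 h substrate reaction, both 25 °C. Signal: p-Nitroaniline absorbance at 405 nm, read at 0 and 120 min. Control set: low DMSO alone, high DMSO plus 5 µM PC-7.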
procasp3 activ: activators of human procaspase-3 D3A mutant, primary screen, biochemical, absorbance, PC-3 D3A mutant, single concentration; recombinant procaspase-3 D3A, Ac-DEVD-pNA absorbance 405 nm; activation, % at 8.5 µM; 0.11% of 330,000 active;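 active = activation above the mean of all tested compounds plus 3 SD, cut at about 21% in these data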
Target sequence (P42574 whole entry D9A/D28A/D175A): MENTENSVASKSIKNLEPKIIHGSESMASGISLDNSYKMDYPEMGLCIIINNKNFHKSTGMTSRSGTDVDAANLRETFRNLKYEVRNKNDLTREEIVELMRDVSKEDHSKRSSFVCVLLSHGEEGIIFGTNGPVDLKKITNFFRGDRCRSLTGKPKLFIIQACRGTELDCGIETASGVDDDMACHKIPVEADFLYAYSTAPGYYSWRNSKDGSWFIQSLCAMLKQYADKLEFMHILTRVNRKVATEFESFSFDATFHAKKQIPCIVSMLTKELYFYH
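Technique: 405 nm absorbance of p-nitroaniline, reads at 0 and 120 min; Test system: Procaspase-3 D3A mutant; Incubation: 1 h enzyme-compound preincubation, then 2 h substrate reaction, 25 °C; Repeats: singlicate, each compound tested once; Benchmarks: low control DMSO wells, high control DMSO plus 5 µM PC-3 D3A.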
GRIN3A LBD mod: binders of NR3A ligand-binding domain, primary screen, biophysical, differential scanning fluorimetry, uHTS | Glutamate receptor ionotropic, NMDA 3A (GRIN3A) ligand-binding domain | NR3A LBD differential scanning fluorimetry, Tm shift; 0% = protein alone, 100% = glycine-bound protein | Tm shift relative to glycine control, % at 25 µM | 2.5% of 340,000 active;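 active = melting temperature shift of at least 10% of the positive control shift, at one fixed dose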
aDG conf: alpha-DG glycosylation enhancers, retest, confirmation, single concentration, Pro5-aDG cells | shares compounds with aDG glyco up | IIH6 AlphaLISA; scaled to LARGE-overexpressing B10 cells as 100% | activation, % at 10 µM (by protocol) | 17% of 600 active;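 active = activation of at least 7% in one or more replicates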;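 note: cells exposed to compound for two days before detection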
Large screens that a line does not name were inactive (follow-up assays come after a bar, where shown); ! = repeats disagree. Only some compounds are listed: those with a hit (about 3.7% of all), similar ones and a draw of the others.

CCCn1c(=N)n(CC(=O)c2ccc(Cl)cc2)c2ccccc21	aDG glyco up 3.8 | aDG conf 6.0
C/C(=N\Nc1nc(C)cc(-c2ccccc2)n1)c1ccc(C)o1	aDG glyco up 4.6 | aDG conf inactive
Cc1ccc(OCCCCNC2CCCCC2)c(C)c1	aDG glyco up 6.9 | aDG conf inactive
CC1(C)CC2(C)OCCN2C(=S)N1 (configuration not stated)	aDG glyco up 3.3! | aDG conf inactive
O=C(Nc1ncc(S(=O)(=O)c2ccc([N+](=O)[O-])cc2)s1)c1cccnc1	none
C[C@H](CO)N1C[C@H](C)[C@@H](CN(C)C(=O)c2ccncc2)OCc2cnnn2CCCC1=O	none (no result: proCasp7 act, procasp3 activ, GRIN3A LBD mod)
O=C(Nc1cccc(NC(=O)c2cccs2)c1)c1ccc([N+](=O)[O-])o1	none
CCOC(=O)[C@]12CCCC=C1N(CCC1=CCCCC1)C(=O)[C@H](CC(=O)NCC13CC4CC(CC(C4)C1)C3)C2	none (no result: proCasp7 act, procasp3 activ, GRIN3A LBD mod)
CCCCc1ccc(NC(=O)N2CCN(c3cc(C)nc4ccccc34)CC2)c(C)c1	aDG glyco up 3.3 | aDG conf inactive
CCN(CCCNC(=O)C1CCN(S(=O)(=O)c2cccc3nonc23)CC1)Cc1ccccc1	aDG glyco up 8.3 | aDG conf inactive
O=C(COC(=O)c1ccc(O)cc1O)NC1CCCCCC1	none
CCC1NC(=O)c2cccnc2-n2c1nc1ccc(F)cc1c2=O (configuration not stated)	none (no result: proCasp7 act, procasp3 activ, GRIN3A LBD mod)
FC(F)(F)c1cccc(Cc2noc(CN3CCC(c4ccncc4)CC3)n2)c1	aDG glyco up 6.1 | aDG conf inactive
CCOc1ccc(CCNC(=O)COC(=O)CSc2ccc(C)cc2)cc1OCC	none (no result: proCasp7 act, procasp3 activ)
CC(C)COC(=O)N(C)C[C@@H]1OCc2cnnn2CCCC(=O)N([C@H](C)CO)C[C@@H]1C	aDG glyco up 7.2 (no result: proCasp7 act, procasp3 activ, GRIN3A LBD mod) | aDG conf inactive
CC(C)C[C@H]1COCCS(=O)(=O)N1Cc1ccccc1F	aDG glyco up 6.1 | aDG conf inactive
CC(C)(C)c1ccc(-n2ncc3c2CCCC3NC(=O)C2(C(N)=O)CC2)cc1 (configuration not stated)	aDG glyco up 9.6 | aDG conf inactive
CCNC(=O)N1C(=O)C2(OCCO2)c2ccccc21	none
COC(=O)c1ccc(N2CCC(c3cc(-c4ccc(OC)cc4)n[nH]3)CC2)c([N+](=O)[O-])c1	none
CCOC(=O)N1CCC(N2C(=O)c3ccc(C(=O)Nc4ccc(F)cc4F)cc3C2=O)CC1	aDG glyco up 8.8 | aDG conf inactive
CCn1c(O)c(/C=C/C=C/C=Nc2ccccc2)sc1=S	none
CCCCCn1c(N)c(-c2nc3ccccc3o2)c2c([N+](=O)[O-])nn(CC)c(=O)c21	none
CCOC(=O)c1cc(-c2ccc(F)cc2)n(CCC(=O)NC2CCN(Cc3ccccc3)CC2)c1C	aDG glyco up 8.4 | aDG conf 3.5
Nn1cc(-c2ccccc2)nc1SCC(=O)NC1CCS(=O)(=O)C1 (configuration not stated)	aDG glyco up 6.9 | aDG conf inactive
COc1ccccc1-c1cc2nc(-c3ccccc3)cc(N3CCN(C(=O)c4ccco4)CC3)n2n1	none (no result: proCasp7 act, procasp3 activ, GRIN3A LBD mod)
N=c1n(CCN2CCOCC2)c2ccccc2n1CC(=O)c1ccc(Cl)c(Cl)c1	aDG glyco up 7.7 | aDG conf 6.6
CCCCOP(=O)(OCCCC)C1(NS(=O)(=O)c2ccccc2)C=CC(=O)c2ccccc21 (configuration not stated)	aDG glyco up 5.9 | aDG conf inactive
COc1ccc(NC(=O)c2cc(-c3cc(F)ccc3OCC3CCCO3)n[nH]2)cc1OC (configuration not stated)	none (no result: proCasp7 act, procasp3 activ, GRIN3A LBD mod)
CCN(CC)C(=O)C1=C(C)N(Cc2ccccc2)C(=O)C(CC(=O)NCCN2CCOCC2)C1 (configuration not stated)	none (no result: proCasp7 act, procasp3 activ, GRIN3A LBD mod)
COc1ccc(/C=C/C(=O)OCC(=O)NCc2ccco2)c(OC)c1	none
O=C(Nc1cc(Cl)cc(Cl)c1)N[C@@H]1CC[C@@H](CCNS(=O)(=O)c2cccc(F)c2)O[C@@H]1CO	none (no result: proCasp7 act, procasp3 activ, GRIN3A LBD mod)
OC[C@@H]1CN(Cc2ccc(-c3ccccc3)cc2)C[C@H](n2cnc3c(NC4CCC4)ncnc32)O1	aDG glyco up 7.6 (no result: proCasp7 act, procasp3 activ, GRIN3A LBD mod) | aDG conf inactive
Cc1ccc(OCc2cc(C(=O)NC(C)Cc3cccnc3)no2)cc1C (configuration not stated)	none
COCCCn1cn[nH]c1=S	aDG glyco up 6.3 | aDG conf inactive
Cc1ccc(S(=O)(=O)N/N=C/c2ccc(O)cc2O)cc1[N+](=O)[O-]	none
C/C(=N/Nc1nc(C)cc(C)n1)c1ccc(Br)cc1	aDG glyco up 2.2 | aDG conf inactive
C=CCNC(=O)c1cc2cc(Cl)ccc2nc1N	none (no result: proCasp7 act, procasp3 activ, GRIN3A LBD mod)
O=S1(=O)CCOC(CO)CN1Cc1ccc(Cl)c(Cl)c1 (configuration not stated)	none
N#CCC(=O)Nc1ccc(C(=O)OCC(=O)N=c2sccn2Cc2ccccc2Cl)cc1	aDG glyco up 5.4 | aDG conf inactive
CNc1nc(-c2c(C)n(C)c3ccc(OC)cc23)cs1	aDG glyco up 3.0 | aDG conf inactive
CC(=O)Nc1ccc(S(=O)(=O)Nc2cccc(C(=O)Nc3ccccc3C(=O)O)c2)cc1	none
COc1ccc2[nH]c3c(N4CCN(Cc5ccc6c(c5)OCO6)CC4)ncnc3c2c1	aDG glyco up 8.3 | aDG conf inactive
Cc1cc(OCc2nc(-c3cccs3)no2)cc(C)c1Cl	aDG glyco up 7.7 | aDG conf inactive
O=C(Cc1ccc(Cl)cc1)Nc1ccc2oc(=O)ccc2c1	none
C[C@@H]1CN([C@@H](C)CO)C(=O)CCCn2nncc2CO[C@@H]1CN(C)C(=O)Nc1ccc(C(C)(C)C)cc1	aDG glyco up 14.0 (no result: proCasp7 act, procasp3 activ, GRIN3A LBD mod) | aDG conf inactive
Cc1c(NC(=O)Nc2cccc(Cl)c2Cl)c(=O)n(-c2ccccc2)n1C	none
Cc1ccc(NCC(=O)N=Nc2c(O)[nH]c3ccc([N+](=O)[O-])cc23)cc1	none (no result: MPTP block, aDG glyco up)
CC(C)CCNC(=O)Nc1ccc2c(c1)N(C)C(=O)CS2	none
CCNC(=O)C1CCCN(C(=O)c2cccc(C#N)c2)CC1 (configuration not stated)	none (no result: proCasp7 act, procasp3 activ, GRIN3A LBD mod)
CC(=O)OC(C=C(C)C)C/C(C)=C/COc1c2ccoc2cc2oc(=O)ccc12 (configuration not stated)	none (no result: proCasp7 act, procasp3 activ)
COc1ccc(C)cc1NC(=O)c1nn(-c2ccccc2)cc1OC	aDG glyco up 2.5 | aDG conf inactive
NC(CCc1ccccc1)c1csc(Nc2ccc(C(=O)c3ccccc3)cc2)n1 (configuration not stated)	aDG glyco up 8.0 (no result: proCasp7 act, procasp3 activ, GRIN3A LBD mod) | aDG conf inactive
O=C1NC[C@H](Cc2ccc(O)cc2)N(C[C@@H]2CCCN2C[C@H](Cc2ccccc2)N2C[C@H](Cc3ccc(O)cc3)N(CC3CCCCCC3)C(=O)C2=O)C1=O	none (no result: proCasp7 act, procasp3 activ, GRIN3A LBD mod)

Compound activity from PubChem.
